According to ChEMBL document CHEMBL3352189 (J Med Chem, 2014):
Activity calls are given as the source filed them. The rule behind the calls is not given here.

Assays:
[1] = target: Neuropeptide Y receptor type 2 (Homo sapiens) (UniProt P49146); test: Displacement of [125I]Peptide YY from human neuropeptide Y Y2 receptor at 10 uM
[2] = target: T1, Glutamate NMDA receptor (Rattus norvegicus) (UniProt P35439+Q00959+Q00960+Q00961+Q62645+Q8VHN2+Q9R1M7); test: Displacement of [3H]TCP from rat NMDA receptor phencyclidine binding site binding site at 10 uM; assay type: protein-complex assay
Mus musculus [3] = test: Toxicity in Venezuelan equine encephalitis virus TC83 infected C3H/HeN mouse assessed as induction of ruffled fur at 40 mg/kg/day, ip BID for 4 days; assay type: organism-based; design: route intraperitoneal; conditions: in vivo, 96 h
[4] = target: T1, Glutamate NMDA receptor (Rattus norvegicus); test: Displacement of [3H]MDL 105,519 from rat NMDA receptor glycine binding site binding site at 10 uM; assay type: protein-complex assay
[5] = target: Platelet-activating factor receptor (Homo sapiens) (UniProt P25105); test: Displacement of [3H]PAF from human PAF receptor at 10 uM
[6] = target: D(4) dopamine receptor (Homo sapiens) (UniProt P21917); test: Displacement of [3H]spiperone from human dopamine D4.2 receptor at 10 uM
[7] = Plasma concentration in C57BL/6 mouse at 5 mg/kg, ip administered as single dose measured after 120 mins by LC/MS analysis based RACE assay; assay type: ADME, organism-based; design: dose 5 mg/kg, route intraperitoneal
Outline: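 Single intraperitoneal dose of 1, 5 or 10 mg/kg given to C57BL/6 mice, 3 mice per dose and time point, with a vehicle-control cohort. Plasma was sampled at 20 and 120 min post-dose and drug level measured by LC/MS. Each time point averaged two injections (<20% difference); values are means ± standard deviation in μM.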

[8] = system: Venezuelan equine encephalitis virus; test: Antiviral activity against Venezuelan equine encephalitis virus TrD infected in Vero 76 cells assessed as reduction in viral titer at 1 uM by crystal violet staining based microplaque assay relative to untreated control; assay type: functional
Rattus norvegicus [9] = organism: Rattus norvegicus; test: Displacement of [3H]GABA from rat GABA transporter at 10 uM
[10] = target: B2 bradykinin receptor (Homo sapiens) (UniProt P30411); test: Displacement of [3H]bradykinin from human bradykinin B2 receptor at 10 uM
[11] = Drug concentration in C57BL/6 mouse brain at 1 mg/kg, ip administered as single dose measured after 120 mins by LC/MS analysis based RACE assay; assay type: ADME, organism-based; design: dose 1 mg/kg, route intraperitoneal; conditions: read-out: Drug uptake
Outline: (§1)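 Brain tissue taken at the terminal 120 min point after one intraperitoneal dose (1, 5 or 10 mg/kg) in C57BL/6 mice, 3 per group, with a vehicle cohort. Drug level measured by LC/MS, averaging two injections per sample; reported as mean ± standard deviation, μM.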

[12] = target: Muscarinic acetylcholine receptor M3 (Homo sapiens) (UniProt P20309); test: Displacement of [3H]N-Methylscopolamine from human muscarinic M3 receptor at 10 uM
Mus musculus [13] = test: Toxicity in Venezuelan equine encephalitis virus TC83 infected C3H/HeN mouse assessed as induction of ruffled fur at 5 mg/kg/day, ip BID for 4 days; assay type: organism-based; design: route intraperitoneal; conditions: in vivo, 96 h
Rattus norvegicus [14] = organism: Rattus norvegicus; test: Displacement of [125I]omega-Conotoxin GVIA from rat N-type calcium channel at 10 uM
[15] = target: L-type calcium channel, dihydropyridine site (Rattus norvegicus, UniProt P22002+P27732+Q02485); test: Displacement of [3H]nitrendipine from rat calcium channel L-Type dihydropyridine site at 10 uM; assay type: protein assay; conditions: probe [3H]nitrendipine
[16] = target: Endothelin-1 receptor (Homo sapiens) (UniProt P25101); test: Displacement of [125I]endothelin-1 from human ETA receptor at 10 uM
[17] = target: Acetylcholine receptor subunit alpha (Homo sapiens) (UniProt P02708); test: Displacement of [125I]alpha-Bungarotoxin from human nAchR alpha1 bungarotoxin binding site at 10 uM
Mus musculus [18] = test: Toxicity in Venezuelan equine encephalitis virus TC83 infected C3H/HeN mouse assessed as induction of lethargy at 40 mg/kg/day, ip BID for 4 days; assay type: organism-based; design: route intraperitoneal; conditions: in vivo, 96 h
[19] = target: GABA-A receptor; anion channel (Homo sapiens) (UniProt P14867+P47870+P18507+P28472+P48169+Q99928+Q9UN88+P34903+O00591+O14764+Q8N1C3+P18505+P78334+P47869+P31644+Q16445); test: Displacement of ABC from rat GABAA receptor central flunitrazepam site at 10 uM; assay type: protein-complex assay; conditions: target entry is the homologue from another species
Rattus norvegicus [20] = organism: Rattus norvegicus; test: Displacement of [3H]idazoxan from rat Imidazole receptor 2 at 10 uM
[21] = target: Sigma non-opioid intracellular receptor 1 (Homo sapiens) (UniProt Q99720); test: Displacement of [3H]haloperidol from human sigma1 receptor at 10 uM
[22] = Drug concentration in C57BL/6 mouse brain at 10 mg/kg, ip administered as single dose measured after 120 mins by LC/MS analysis based RACE assay; assay type: ADME, organism-based; design: dose 10 mg/kg, route intraperitoneal; conditions: read-out: Drug uptake; outline: as §1
[23] = target: Epidermal growth factor receptor (Homo sapiens) (UniProt P00533); test: Displacement of [125I]EGF from human EGFR at 10 uM
Rattus norvegicus [24] = organism: Rattus norvegicus; test: Displacement of radioligand from rat sodium channel site 2 at 10 uM
[25] = target: Melatonin-related receptor (Homo sapiens) (UniProt Q13585); test: Displacement of [125I]2-Iodomelatonin from human MT1 receptor at 10 uM
[26] = target: T1, Glutamate NMDA receptor (Rattus norvegicus); test: Displacement of [3H]CGP-39653 from rat NMDA receptor agonist binding site binding site at 10 uM; assay type: protein-complex assay
Cricetinae = test: Displacement of [3H]glyburide from hamster KATP channel at 10 uM
[27] = target: Neuropeptide Y receptor type 1 (Homo sapiens) (UniProt P25929); test: Displacement of [125I]Peptide YY from human neuropeptide Y Y1 receptor at 10 uM
[28] = target: Beta-1 adrenergic receptor (Homo sapiens) (UniProt P08588); test: Displacement of [125I]cyanopindolol from human adrenergic beta1 receptor at 10 uM
[29] = Stability in 1:1 PBS/acetonitrile assessed as parent compound remaining; assay type: physicochemical; conditions: buffer
Outline: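 Aqueous stability measured after 48 h incubation, in PBS pH 7.4 or in 1:1 PBS/acetonitrile; reported as % parent remaining.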

[30] = system: Venezuelan equine encephalitis virus; test: Antiviral activity against Venezuelan equine encephalitis virus TC83 infected in C3H/HeN mouse assessed as mouse survival at […], ip BID for 4 days dosed 4 hrs before viral infection (reference value: 14%); assay type: functional; conditions: route intraperitoneal
[31] = system: Venezuelan equine encephalitis virus; test: Antiviral activity against Venezuelan equine encephalitis virus TrD infected in Vero 76 cells assessed as reduction in viral titer at 0.5 uM by crystal violet staining based microplaque assay relative to untreated control; assay type: functional, organism-based
[32] = target: 5-hydroxytryptamine receptor 2B (Homo sapiens) (UniProt P41595); test: Displacement of [3H]lysergic acid diethylamide from human 5HT2B receptor at 10 uM
[33] = target: D(2) dopamine receptor (Homo sapiens) (UniProt P14416); test: Displacement of [3H]spiperone from human dopamine D2S receptor at 10 uM
Plasma = test: Stability in mouse plasma assessed as parent compound remaining after 3 hrs; assay type: ADME, cell-free
[34] = Protein binding in human plasma at 10 uM; assay type: ADME, cell-free; conditions: read-out: PPB (converted)
Mus musculus [35] = organism: Mus musculus; test: Displacement of [125I]interleukin-1beta from mouse IL1 receptor at 10 uM

D(4) dopamine receptor (Homo sapiens), sequence (P21917 whole entry): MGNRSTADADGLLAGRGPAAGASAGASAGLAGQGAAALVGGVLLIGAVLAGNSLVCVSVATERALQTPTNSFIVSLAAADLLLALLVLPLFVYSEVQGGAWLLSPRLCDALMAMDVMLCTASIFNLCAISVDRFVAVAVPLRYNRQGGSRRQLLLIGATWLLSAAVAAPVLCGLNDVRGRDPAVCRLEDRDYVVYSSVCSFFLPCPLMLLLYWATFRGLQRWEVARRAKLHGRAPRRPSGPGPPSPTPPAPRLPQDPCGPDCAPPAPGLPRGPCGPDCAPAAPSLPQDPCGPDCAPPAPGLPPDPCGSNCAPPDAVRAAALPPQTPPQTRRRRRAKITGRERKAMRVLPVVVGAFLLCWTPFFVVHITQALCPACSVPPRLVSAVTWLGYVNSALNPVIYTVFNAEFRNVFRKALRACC
Neuropeptide Y receptor type 2 (Homo sapiens), sequence (P49146 whole entry): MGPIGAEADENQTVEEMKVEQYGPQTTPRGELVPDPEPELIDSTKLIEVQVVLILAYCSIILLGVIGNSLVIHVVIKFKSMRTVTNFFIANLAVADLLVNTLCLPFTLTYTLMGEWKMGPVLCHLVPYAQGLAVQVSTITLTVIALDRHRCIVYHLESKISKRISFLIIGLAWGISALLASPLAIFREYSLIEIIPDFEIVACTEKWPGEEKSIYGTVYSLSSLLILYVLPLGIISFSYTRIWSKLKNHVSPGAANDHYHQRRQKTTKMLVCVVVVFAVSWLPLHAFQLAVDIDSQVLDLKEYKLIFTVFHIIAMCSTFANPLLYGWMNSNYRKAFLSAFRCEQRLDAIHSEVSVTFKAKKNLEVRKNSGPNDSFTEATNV
B2 bradykinin receptor (Homo sapiens), sequence (P30411 whole entry): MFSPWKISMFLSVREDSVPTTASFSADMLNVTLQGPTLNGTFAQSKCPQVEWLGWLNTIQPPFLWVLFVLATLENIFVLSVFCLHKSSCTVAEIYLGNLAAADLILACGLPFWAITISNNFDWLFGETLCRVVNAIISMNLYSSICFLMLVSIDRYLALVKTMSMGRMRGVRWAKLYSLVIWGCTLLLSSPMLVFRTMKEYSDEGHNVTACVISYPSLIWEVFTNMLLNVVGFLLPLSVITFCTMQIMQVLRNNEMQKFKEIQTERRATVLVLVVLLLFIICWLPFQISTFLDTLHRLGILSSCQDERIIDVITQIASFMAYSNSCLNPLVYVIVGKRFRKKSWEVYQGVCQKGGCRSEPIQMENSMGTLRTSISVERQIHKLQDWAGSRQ
Endothelin-1 receptor (Homo sapiens), sequence (P25101 whole entry): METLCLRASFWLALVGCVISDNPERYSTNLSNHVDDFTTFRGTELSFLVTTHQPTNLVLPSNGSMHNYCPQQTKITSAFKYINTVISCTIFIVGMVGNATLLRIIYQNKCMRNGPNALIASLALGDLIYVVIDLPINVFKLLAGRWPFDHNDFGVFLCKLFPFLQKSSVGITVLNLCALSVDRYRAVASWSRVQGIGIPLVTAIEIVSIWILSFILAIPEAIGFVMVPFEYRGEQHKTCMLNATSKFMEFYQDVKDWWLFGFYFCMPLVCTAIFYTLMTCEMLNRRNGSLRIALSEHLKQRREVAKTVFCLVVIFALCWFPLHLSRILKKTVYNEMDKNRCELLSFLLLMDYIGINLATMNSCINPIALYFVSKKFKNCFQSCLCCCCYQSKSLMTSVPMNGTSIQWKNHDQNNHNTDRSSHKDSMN
Melatonin-related receptor (Homo sapiens), sequence (Q13585 whole entry): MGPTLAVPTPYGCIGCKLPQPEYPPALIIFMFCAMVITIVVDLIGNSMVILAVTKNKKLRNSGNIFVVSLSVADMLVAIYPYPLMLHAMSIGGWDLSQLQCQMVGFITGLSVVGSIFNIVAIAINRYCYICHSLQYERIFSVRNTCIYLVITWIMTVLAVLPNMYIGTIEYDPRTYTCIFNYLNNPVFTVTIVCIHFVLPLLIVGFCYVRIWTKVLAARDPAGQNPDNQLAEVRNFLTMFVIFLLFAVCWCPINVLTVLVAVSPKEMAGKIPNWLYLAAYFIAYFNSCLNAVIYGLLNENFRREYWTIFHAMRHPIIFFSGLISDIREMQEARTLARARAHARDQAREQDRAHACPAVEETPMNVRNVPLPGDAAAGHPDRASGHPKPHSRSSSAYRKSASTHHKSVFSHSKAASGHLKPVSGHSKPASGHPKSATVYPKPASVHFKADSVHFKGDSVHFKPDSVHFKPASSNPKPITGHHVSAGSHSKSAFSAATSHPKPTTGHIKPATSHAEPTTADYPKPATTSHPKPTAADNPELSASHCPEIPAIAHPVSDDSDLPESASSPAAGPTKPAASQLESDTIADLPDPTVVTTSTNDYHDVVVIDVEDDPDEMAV
Acetylcholine receptor subunit alpha (Homo sapiens), sequence (P02708 whole entry): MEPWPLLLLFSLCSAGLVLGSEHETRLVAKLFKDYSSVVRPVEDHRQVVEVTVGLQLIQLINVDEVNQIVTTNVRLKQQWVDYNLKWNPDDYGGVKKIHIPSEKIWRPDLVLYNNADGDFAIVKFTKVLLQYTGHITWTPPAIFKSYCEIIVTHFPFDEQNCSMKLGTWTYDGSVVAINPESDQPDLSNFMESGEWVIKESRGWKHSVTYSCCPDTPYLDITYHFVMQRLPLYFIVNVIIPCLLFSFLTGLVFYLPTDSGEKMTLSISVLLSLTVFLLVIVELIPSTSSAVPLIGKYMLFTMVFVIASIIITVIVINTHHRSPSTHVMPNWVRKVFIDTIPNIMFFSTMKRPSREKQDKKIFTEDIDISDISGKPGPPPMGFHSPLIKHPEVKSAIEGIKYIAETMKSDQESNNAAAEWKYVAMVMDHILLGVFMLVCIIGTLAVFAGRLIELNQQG
Muscarinic acetylcholine receptor M3 (Homo sapiens), sequence (P20309 whole entry, looked up): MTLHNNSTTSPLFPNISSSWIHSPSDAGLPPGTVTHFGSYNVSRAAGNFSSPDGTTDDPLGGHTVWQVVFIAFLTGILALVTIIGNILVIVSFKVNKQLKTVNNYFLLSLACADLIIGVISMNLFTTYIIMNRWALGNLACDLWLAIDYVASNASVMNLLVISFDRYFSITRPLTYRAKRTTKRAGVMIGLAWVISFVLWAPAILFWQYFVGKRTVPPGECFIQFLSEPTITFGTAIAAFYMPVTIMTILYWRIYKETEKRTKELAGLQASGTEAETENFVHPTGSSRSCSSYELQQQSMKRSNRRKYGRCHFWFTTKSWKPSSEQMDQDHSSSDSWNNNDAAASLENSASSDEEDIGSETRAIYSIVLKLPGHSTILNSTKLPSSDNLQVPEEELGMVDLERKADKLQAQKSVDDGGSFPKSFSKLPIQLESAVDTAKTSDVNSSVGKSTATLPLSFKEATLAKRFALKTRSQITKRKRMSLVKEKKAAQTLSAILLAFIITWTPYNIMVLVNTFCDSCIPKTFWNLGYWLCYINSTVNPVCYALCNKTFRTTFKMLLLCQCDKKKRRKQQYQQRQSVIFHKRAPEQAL
Platelet-activating factor receptor (Homo sapiens), sequence (P25105 whole entry): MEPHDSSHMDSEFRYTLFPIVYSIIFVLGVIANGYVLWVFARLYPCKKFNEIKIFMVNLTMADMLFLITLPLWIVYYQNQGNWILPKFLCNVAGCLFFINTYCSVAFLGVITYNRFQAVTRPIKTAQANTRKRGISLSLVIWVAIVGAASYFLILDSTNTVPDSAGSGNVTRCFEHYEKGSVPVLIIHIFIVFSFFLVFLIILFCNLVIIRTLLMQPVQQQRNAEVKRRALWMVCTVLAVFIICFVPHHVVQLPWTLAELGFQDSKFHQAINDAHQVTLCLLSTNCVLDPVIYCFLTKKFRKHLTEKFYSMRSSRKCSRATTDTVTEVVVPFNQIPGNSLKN
Beta-1 adrenergic receptor (Homo sapiens), sequence (P08588 whole entry, looked up): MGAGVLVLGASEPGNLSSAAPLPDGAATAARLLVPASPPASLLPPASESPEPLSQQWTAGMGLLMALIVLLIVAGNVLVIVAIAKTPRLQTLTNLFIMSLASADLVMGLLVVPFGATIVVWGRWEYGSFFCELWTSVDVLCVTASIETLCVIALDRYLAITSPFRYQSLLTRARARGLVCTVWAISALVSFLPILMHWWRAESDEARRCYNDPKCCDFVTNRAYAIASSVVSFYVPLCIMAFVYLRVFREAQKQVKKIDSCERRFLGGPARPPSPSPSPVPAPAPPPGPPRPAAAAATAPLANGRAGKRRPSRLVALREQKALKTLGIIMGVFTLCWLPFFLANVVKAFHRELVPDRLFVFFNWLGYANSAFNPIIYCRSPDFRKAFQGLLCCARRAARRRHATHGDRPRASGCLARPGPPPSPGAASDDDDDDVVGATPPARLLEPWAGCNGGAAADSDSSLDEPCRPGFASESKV
D(2) dopamine receptor (Homo sapiens), sequence (P14416 whole entry): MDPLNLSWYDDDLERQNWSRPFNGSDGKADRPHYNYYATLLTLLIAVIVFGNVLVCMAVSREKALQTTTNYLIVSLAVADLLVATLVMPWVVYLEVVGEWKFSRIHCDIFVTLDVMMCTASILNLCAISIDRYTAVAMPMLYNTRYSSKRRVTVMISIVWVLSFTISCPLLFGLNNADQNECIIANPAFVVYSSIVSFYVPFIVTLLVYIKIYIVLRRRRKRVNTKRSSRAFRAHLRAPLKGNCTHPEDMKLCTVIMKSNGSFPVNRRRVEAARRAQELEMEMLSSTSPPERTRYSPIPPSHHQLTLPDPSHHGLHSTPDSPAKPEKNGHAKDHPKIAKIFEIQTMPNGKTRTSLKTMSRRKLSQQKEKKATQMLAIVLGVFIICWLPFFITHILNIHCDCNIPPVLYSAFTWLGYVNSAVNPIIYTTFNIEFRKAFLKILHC
Sigma non-opioid intracellular receptor 1 (Homo sapiens), sequence (Q99720 whole entry): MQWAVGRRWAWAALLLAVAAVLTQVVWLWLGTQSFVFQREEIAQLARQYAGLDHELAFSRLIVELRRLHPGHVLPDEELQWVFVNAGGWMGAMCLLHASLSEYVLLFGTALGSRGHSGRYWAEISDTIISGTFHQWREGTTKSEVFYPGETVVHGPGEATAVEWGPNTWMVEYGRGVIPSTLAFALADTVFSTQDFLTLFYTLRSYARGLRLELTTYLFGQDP

CN1CCN(C)/C(=N/c2ccc([N+](=O)[O-])cc2C(=O)Nc2ccccc2)C1
inhibition [1]: -6.1%
inhibition [2]: 9.28%
Activity (Mus musculus [3]): Non-toxic
inhibition [4]: 12.9%
inhibition [5]: 7.04%
inhibition [6]: 11.2%
concentration at 2 h [7]: 290 nM
inhibition [8]: Active
inhibition (Rattus norvegicus [9]): 0.42%
inhibition [10]: 3.4%
concentration at 2 h [11]: 190 nM
inhibition [12]: 3%
Activity (Mus musculus [13]): Non-toxic
inhibition (Rattus norvegicus [14]): 22.7%
inhibition at 10 µM [15]: 4.51%
inhibition [16]: 7.78%
inhibition [17]: 0.62%
Activity (Mus musculus [18]): Non-toxic
inhibition [19]: 15.2%
inhibition (Rattus norvegicus [20]): 14.4%
inhibition [21]: 6.54%
concentration at 2 h [22]: 350 nM
inhibition [23]: -2.63%
inhibition (Rattus norvegicus [24]): 9.27%
inhibition [25]: 18%
inhibition [26]: -2.6%
inhibition (Cricetinae): 4.77%
inhibition [27]: 25.9%
inhibition [28]: 3.56%
Stability [29]: 95.9%
survival at […] [30]: 127%
inhibition [31]: Active
inhibition [32]: 10%
inhibition [33]: 9.08%
Stability (Plasma): 65.4%
fraction unbound at 10 µM [34]: 0.23
inhibition (Mus musculus [35]): 3.11%
